High-throughput results: PubChem, Broad Institute
Most compounds without a hit are left out; they make up all but 2.4% or so of the library.
dFosB act – enhances mouse delta FosB homodimer DNA binding; P13346; purified delta FosB, TAMRA-CDK5 oligo fluorescence polarization; percent of positive-control signal above neutral wells; 0.99% of 340,000 active; activation, % at 25 µM;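 active = mean activation above about 17%, with every replicate also reaching it, limit read from the data, passing the limit was not always enough; inconclusive = only one of the two conditions met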
Target sequence (P13346 whole entry, looked up): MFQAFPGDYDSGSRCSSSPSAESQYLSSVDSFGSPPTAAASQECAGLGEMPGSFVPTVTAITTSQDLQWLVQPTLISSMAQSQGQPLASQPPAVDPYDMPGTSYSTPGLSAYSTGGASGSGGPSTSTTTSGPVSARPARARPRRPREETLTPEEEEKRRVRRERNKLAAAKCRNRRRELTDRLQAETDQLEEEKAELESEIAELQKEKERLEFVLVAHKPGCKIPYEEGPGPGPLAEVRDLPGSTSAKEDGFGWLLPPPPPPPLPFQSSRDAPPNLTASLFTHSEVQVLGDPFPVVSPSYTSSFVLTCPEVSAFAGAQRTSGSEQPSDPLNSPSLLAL
Rtt109 HAT inh – inhibitors of Candida albicans Rtt109/Vps75 histone acetyltransferase; inhibition, % at 34.9 µM; Q5AAJ8; purified Rtt109/Vps75, ThioGlo CoA-SH fluorescence, 4 h; 0.16% of 330,000 active;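 active = inhibition of at least 50% in every replicate; inconclusive = best replicate reaches 50% inhibition but some replicates fall short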
Target sequence (Q5AAJ8 whole entry, looked up): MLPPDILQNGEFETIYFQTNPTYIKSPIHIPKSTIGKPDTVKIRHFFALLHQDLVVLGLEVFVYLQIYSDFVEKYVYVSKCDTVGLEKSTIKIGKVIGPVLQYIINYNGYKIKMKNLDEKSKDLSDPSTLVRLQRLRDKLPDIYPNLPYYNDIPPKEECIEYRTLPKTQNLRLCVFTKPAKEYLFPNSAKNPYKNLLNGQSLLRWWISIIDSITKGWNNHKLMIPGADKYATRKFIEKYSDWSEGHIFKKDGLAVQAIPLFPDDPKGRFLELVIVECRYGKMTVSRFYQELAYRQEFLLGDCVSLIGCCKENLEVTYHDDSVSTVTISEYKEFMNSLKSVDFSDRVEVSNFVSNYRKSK
INS-1E GSIS act – GLuc luminescence reporter in INS-1E cells, primary screen for activators of glucose-dependent secretion of insulin; INS-1E GLuc reporter insulin secretion, 2-3 h; activation, % at 16.6 µM; 0.61% of 370,000 active;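 active = lowest replicate activation of at least 40%, so every replicate reaches that level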;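 note: 0% = median of neutral control wells and 100% = median of IBMX positive control wells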
Cneo AK release – causes C. neoformans cell lysis; adenylate kinase release luminescence, 4 h; normalised: neutral wells 0, clomiphene wells 100; lysis activity, % at 15 µM; 0.2% of 360,000 active;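 active = mean lysis activity across replicates of at least 80%, whatever share of replicates individually reach that level; inactive = mean lysis activity below 80%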
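Assay system: C. neoformans cells. Amount: yeast cell density of 5 × 10^6 cells/mL. Technique: AK luminescence. Buffer or medium: YPD. Times: static 4 h at 37 °C with compound, 1 h detection. Dosing: single-point compound dose. Read-out: lysis from increased AK signal.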
HIV Env fusion – HIV envelope-mediated fusion inhibition; HeLa-JRFL Env/CEM21 cell fusion, luciferase; inhibition, % at 12.3 µM; 1.1% of 360,000 active; AID 651610;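 active = mean replicate inhibition score of at least 50 and every replicate individually at or above 50; inconclusive = only one of the two criteria met; inactive = mean below 50 and not all replicates reaching 50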;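 note: 0% = plate neutral controls and 100% = maraviroc near 300 nM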
miR122 inh – inhibitors of miR-122 in Huh7 cells; Huh7 miR-122 Renilla luciferase sensor, 48 h; neutral wells = 0, positive control = 100; activation (reporter increase), % at 12.5 µM; 0.3% of 340,000 active;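 active = mean replicate activation score at least 90 and every replicate individually at or above 90; inconclusive = only one of the two criteria met; inactive = neither criterion met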;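 note: higher luciferase means less miR-122 activity so hits act as miR-122 inhibitors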
* = called active by the depositor; ? = inconclusive; / = not tested or not shown; + = active, no number; [ ] = remark or other dose.

SMILES	dFosB act	Rtt109 HAT inh	INS-1E GSIS act	Cneo AK release	HIV Env fusion	miR122 inh
CN1C(=O)c2cc(NC(=O)c3cccs3)ccc2OC[C@H]2O[C@H](CC(=O)O)CC[C@H]21	/	/	7.3	1.8	/	-2.5[16.7 µM]
CCCc1sc(N/N=C/c2ccccn2)nc1-c1ccc(F)cc1	0.0	-1.5	/	-0.1	/	-8.5
COc1ccc(-c2cc(C)no2)cc1S(=O)(=O)NCC(C)c1ccccc1 (configuration not stated)	-18.4	5.6	-7.2	0.0	55.9*	148.2*
CC(C)n1c(N)c(C#N)c2ccc([N+](=O)[O-])cc2c1=O	5.6	-2.9	102.9*	2.6	15.4	-3.7
COc1ccc(/C=N/NC(=O)CCn2c3ccccc3c3ccccc32)cc1OC	14.1	2.9	54.3*	/	13.5	/
CCN(CC)CCN(C(=O)c1ccc(S(=O)(=O)N2CCCC2)cc1)c1nc2cc(C)cc(C)c2s1	4.9	-4.2	40.5*	-1.7	4.9	-1.7
CC(C)NC(=O)Nc1ccc2c(c1)C(=O)N([C@@H](C)CO)C[C@H](C)[C@@H](CN(C)S(=O)(=O)c1cccs1)OCCCC[C@H](C)O2	/	/	-10.2	87.0*	-30.1[16.7 µM]	37.0[16.7 µM]
C[C@@H]1CN([C@@H](C)CO)C(=O)c2cccc(NC(=O)NC3CCCCC3)c2O[C@H]1CN(C)Cc1ccc(C(F)(F)F)cc1	/	/	-15.0	1.8	11.7[16.7 µM]	5.2[16.7 µM]
COc1ccc(C(=O)Nc2ccc(S(=O)(=O)N3CCc4ccccc43)cc2)cc1	12.9	25.9	/	2.1	62.1*	16.2
CCC(C)N(C(=O)CSc1nncn1C)C1CCS(=O)(=O)C1 (configuration not stated)	-2.4	-5.3	102.4*	-0.2	-20.6	-3.0
C[C@H]1CCCCO[C@@H](CN(C)CC2CCCCC2)[C@@H](C)CN([C@@H](C)CO)C(=O)c2cc(NC(=O)CCCN(C)C)ccc2O1	/	/	9.3	/	11.3[16.7 µM]	6.4[16.7 µM]
C=CC(=O)Nc1cccc(Oc2ccnc3[nH]ccc23)c1	4.5	-14.3	/	0.1	/	/
C[C@H]1CN([C@@H](C)CO)C(=O)c2cc(-c3ccncc3)cnc2O[C@@H]1CN(C)C(=O)C1CCC1	/	/	23.0	/	6.1[16.7 µM]	-1.1[16.7 µM]
O=C(Nc1ccc(-c2nc3ccccc3o2)cc1)c1cc(-n2cnnc2)ccc1Cl	-0.5	-4.4	/	0.3	57.5*	-5.3
CO[C@H]1CN(C)C(=O)c2ccc(NC(=O)NC(C)C)cc2OC[C@H](C)N(C(=O)NC(C)C)C[C@@H]1C	/	/	-3.4	/	/	/
COc1ccc(CCC(C)Nc2ccc(F)c(F)c2)cc1 (configuration not stated)	1.2	-7.2	-13.8	/	/	/
COc1ccc(-c2cc3c(=O)n(CC(=O)NCc4cccnc4)ncn3n2)cc1	3.2	-5.5	26.3	-1.7	-6.6	1.8
CC(C)(C)C1CCC(CN2C(Nc3ccccc3)=NC[C@@H]2Cc2ccccc2)CC1 (some centres not stated)	-16.8	32.8	85.6*	5.2	-1.4	-13.4
Cc1csc(NC(=O)CSc2ncc(-c3ccccc3)[nH]2)n1	-5.6	-1.1	-14.2	-2.6	9.3	21.2
CC1CCCN(C(=O)C(C)Sc2nc(-c3ccccc3)cc(C(F)(F)F)n2)C1 (configuration not stated)	-5.1	-4.4	/	-1.9	57.2*	-1.4
CCN(CC)CCN(C(=O)c1ccc(C(=O)c2ccccc2)cc1)c1nc2cc3c(cc2s1)OCO3	47.7*	-9.1	-28.7	4.6	-1.2	-3.1
Cc1sc2ncnc(N3CCN(S(=O)(=O)c4ccccc4)CC3)c2c1C	-7.9	0.7	/	-2.8	/	-3.1
Cc1cccc(NC(=O)C2CCCN2S(=O)(=O)c2ccc3c(c2)n(C)c(=O)c(=O)n3C)c1 (configuration not stated)	-3.9	20.2	/	-1.0	-3.5	-3.3
C[C@@H]1CN([C@H](C)CO)C(=O)c2cc(NC(=O)Nc3ccc4c(c3)OCO4)ccc2O[C@@H](C)CCCCO[C@H]1CN(C)Cc1ccc(Cl)c(Cl)c1	/	/	7.2	2.6	62.6*[16.7 µM]	-0.1[16.7 µM]
Cc1ccc(S(=O)(=O)N2[C@H](CC(=O)OCc3ccccc3)OC[C@@H]2C(C)C)cc1	/	/	-0.9	/	-9.2	/
SMILES	dFosB act	Rtt109 HAT inh	INS-1E GSIS act	Cneo AK release	HIV Env fusion	miR122 inh
Cc1ccc(S(=O)(=O)Nc2cccc3c2O[C@@H](CN(C)S(=O)(=O)c2ccc(Cl)cc2)[C@H](C)CN([C@@H](C)CO)C3=O)cc1	/	/	8.8	/	/	/
CCCCn1c(N)c(N(CC(C)C)C(=O)c2ccc(S(=O)(=O)N(CC)c3ccccc3)cc2)c(=O)[nH]c1=O	-7.9	3.4	6.2	1.8	101.7*	-2.1
C[C@H]1CN([C@@H](C)CO)C(=O)Cc2cc(NC(=O)Nc3cccc4ccccc34)ccc2O[C@H]1CN(C)S(=O)(=O)c1ccccc1	/	/	0.6	-5.5	71.4*[16.7 µM]	-17.2[16.7 µM]
COc1ccc(/C=N\NC(=O)c2ccccc2)cc1COc1ccc(F)cc1	-6.0	6.1	-7.5	-1.5	17.8	1.5
C[C@@H]1CN([C@@H](C)CO)C(=O)c2cc(NC(=O)c3ccncc3)ccc2O[C@@H](C)CCCCO[C@@H]1CN(C)C(=O)Nc1ccc(C(F)(F)F)cc1	/	/	15.9	/	/	/
C[C@H](CO)N1C[C@H](C)[C@H](CN(C)S(=O)(=O)c2ccccc2)Oc2ccc(NC(=O)CCCCCC(=O)Nc3ccccc3N)cc2CC1=O	/	/	0.0	-2.4	56.6*[16.7 µM]	-10.5[16.7 µM]
COc1ccccc1CCNCc1ccc(OC)c(OCc2ccccc2)c1	-7.0	-16.2	-16.6	18.0	73.8*	-8.1
O=C(CSc1nnc(NC(=O)c2cccc(F)c2)s1)NC1CC1	0.6	-1.4	-8.6	-4.5	-4.4	2.1
CC(=O)N1CC(=O)N2[C@H](C1)[C@H](c1ccc(-c3ccc(C#N)cc3)cc1)[C@@H]2CO	/	/	7.6	/	/	/
O=C(NCCc1nc2ccccc2[nH]1)/C(=C/c1ccc(F)cc1)NC(=O)c1ccco1	-1.3	-4.0	-5.6	/	27.0	/
CCOc1ccc(NC(=O)NCc2ccccn2)cc1	2.3	-11.2	19.3	0.5	57.5*	/
O=C(c1ccccc1)[C@@H]1[C@@H](C(=O)c2ccc(F)cc2)[C@@]2(C(=O)Nc3ccccc32)[C@H]2c3ccccc3C=CN12	-0.5	0.6	1.7	0.0	70.7*	84.9
CCCCCCCCCC[n+]1cccc2c3ccccc3ccc21	13.2	?	97.0*	/	58.9*	/
O=C(Nc1ccc(Oc2ccccc2)cc1)C1CCN(c2c3c(nc4ncnn24)CCC3)CC1	2.9	6.4	/	0.1	103.3*	-4.3
CCNc1nc(NCC)nc(N(C#N)C(C)C)n1	-1.3	0.7	47.8*	-1.7	-16.7	-26.2
C=CCn1c(-c2csc(-c3ccc(OC)c(OC)c3)n2)n[nH]c1=S	1.3	0.2	82.7*	/	-17.0	/
Cc1ccc(NS(=O)(=O)c2cc(C(=O)NCCSC3CCCCC3)ccc2C)cc1	-4.9	10.4	-27.6	4.7	55.3*	121.7*
CSc1nc(N)c(C#N)c(-c2ccc(Cl)cc2)c1C#N	3.2	11.2	/	0.6	/	-0.6
